These results are taken from ChEMBL document CHEMBL1124476, “1-(2-aminoethyl)-6-aryl-4H- [1,2,4]triazolo[4,3-a][1,4]benzodiazepines with diuretic and natriuretic activity” (J Med Chem, 1989).

The subject of series [1] is Rattus norvegicus. The series can be described thus: Mean excretion of sodium in conscious rats at a dose of 30 mg/kg given orally. The series is classed as ADME, organism-based. The arrangement: dose 30 mg/kg, route oral. The conditions noted are these: in vivo, po. A digest of the protocol: (§1)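 Male Sprague-Dawley rats, about 160 g, fasted 24 h and water withheld 1 1/2 h beforehand; food and water withheld during the test. Dosing by gavage with 25 mL/kg 0.9% saline containing 0.5% (carboxymethyl)cellulose, agent dissolved or suspended. Three cages of two rats each per dose, held in metabolism cages. Urine collected over 5 h. Volume given in mL, Na+ in mequiv. Significance versus control at P < 0.05.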

Series [2] in a line: Diuretic activity at 40 mg/kg (screening dose-84.7 umol/kg) in […] in a two stage experiment; T/C1.2 = urine vol of treated rats / urine vol of control rats. The series is classed as functional. A digest of the protocol: (§2)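 40 mg/kg given by gavage in 25 mL/kg 0.9% saline with 0.5% (carboxymethyl)cellulose. Four rats per agent, two per metabolism cage; 20 controls; 5 h urine. T/C = treated/control urine volume. Stage-1 T/C of 1.66 or more leads to stage 2; product T/C1·T/C2 of 3.34 or more counts as active.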

Series [3] deals with Rattus norvegicus. Kind of series: Mean excretion of sodium in conscious rats at a dose of 3.0 mg/kg given orally. Conditions: in vivo, po. On the set-up: dose 3 mg/kg, route oral. The series is classed as ADME, organism-based. A digest of the protocol: as §1
The species entered for series [4] is Rattus norvegicus. The series can be described thus: […]. Format: ADME, organism-based, Urine. The arrangement: dose 10 mg/kg, route oral. The conditions noted are these: in vivo, po, 10 mg/kg. A digest of the protocol:
as §1

For series [5], the system named is Rattus norvegicus. The series can be described thus: Mean excretion of chloride in conscious rats at a dose of 1.0 mg/kg given orally. The conditions noted are these: in vivo, po. Format: ADME, organism-based. The arrangement: dose 1 mg/kg, route oral. A digest of the protocol: (§3)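 Secondary dose-response in male Sprague-Dawley rats (~160 g), fasted and hydrated as in the primary screen. Oral gavage at 0.3-100 mg/kg in 25 mL/kg saline/0.5% CMC, three cages of two rats per dose. Urine collected 5 h; Na, K, Cl, HCO3 measured. Values are mean excretion (mequiv), compared with controls at P < 0.05.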

Series [6] deals with Rattus norvegicus. The series can be described thus: Mean excretion of sodium in conscious rats at a dose of 0.3 mg/kg given orally. Format: ADME, organism-based. The arrangement: dose 0.3 mg/kg, route oral. The conditions noted are these: in vivo, po. A digest of the protocol: as §1
For series [7], the system named is Rattus norvegicus. Kind of series: Mean excretion of sodium in conscious rats at a dose of 10 mg/kg given orally. The conditions noted are these: in vivo, po. Format: ADME, organism-based. On the set-up: dose 10 mg/kg, route oral. A digest of the protocol:
as §1

The subject of series [8] is Rattus norvegicus. Kind of series: Mean excretion of potassium in conscious rats at a dose of 100 mg/kg given orally. On the set-up: dose 100 mg/kg, route oral. The series is classed as ADME, organism-based. The conditions noted are these: in vivo, po. A digest of the protocol: as §3
The species named for series [9] is Rattus norvegicus. The series can be described thus: […]. Format: ADME, organism-based, Urine. The arrangement: dose 1 mg/kg, route oral. The conditions noted are these: in vivo, po, 1 mg/kg. A digest of the protocol: (§4)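 Dose-response test in male Sprague-Dawley rats of about 160 g, fasted 24 h, with water withheld 1½ h before and during the test. Each rat got a single gavage of 25 mL/kg 0.9% saline with 0.5% carboxymethylcellulose carrying the agent (0.3–100 mg/kg range). Rats were housed two per metabolism cage, and urine was collected for 5 h. Mean urine volume (mL) was compared with controls (P < 0.05).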

The species named for series [10] is Rattus norvegicus. The series can be described thus: […]. The series is classed as ADME, organism-based, Urine. The arrangement: dose 3 mg/kg, route oral. The conditions noted are these: in vivo, po, 3 mg/kg. A digest of the protocol: as §1
Series [11] concerns Rattus norvegicus. The series can be described thus: Mean excretion of chloride in conscious rats at a dose of 100 mg/kg given orally. Format: ADME, organism-based. The arrangement: dose 100 mg/kg, route oral. The conditions noted are these: in vivo, po. A digest of the protocol:
as §3

For series [12], the system named is Rattus norvegicus. Kind of series: Mean excretion of potassium in conscious rats at a dose of 30 mg/kg given orally. Format: ADME, organism-based. The arrangement: dose 30 mg/kg, route oral. Conditions: in vivo, po. A digest of the protocol:
as §3

In series [13] the test system is Rattus norvegicus. The series can be described thus: Mean excretion of sodium in conscious rats at a dose of 100 mg/kg given orally. The series is classed as ADME, organism-based. The arrangement: dose 100 mg/kg, route oral. Conditions: in vivo, po. A digest of the protocol: as §1
The subject of series [14] is Rattus norvegicus. The series can be described thus: Mean excretion of chloride in conscious rats at a dose of 30 mg/kg given orally. The series is classed as ADME, organism-based. On the set-up: dose 30 mg/kg, route oral. The conditions noted are these: in vivo, po. A digest of the protocol: as §3
The species named for series [15] is Rattus norvegicus. The series can be described thus: […]. The series is classed as ADME, organism-based, Urine. On the set-up: dose 0.3 mg/kg, route oral. The conditions noted are these: in vivo, po, 0.3 mg/kg. A digest of the protocol: as §4
Series [16] can be described thus: Diuretic activity at 40 mg/kg (screening dose-84.7 umol/kg) in […] in a one stage experiment; T/C = urine vol of treated rats / urine vol of control rats. Format: functional. A digest of the protocol: as §2
Series [17] deals with Rattus norvegicus. Kind of series: Mean excretion of potassium in conscious rats at a dose of 0.3 mg/kg given orally. The series is classed as ADME, organism-based. On the set-up: dose 0.3 mg/kg, route oral. The conditions noted are these: in vivo, po. A digest of the protocol:
as §3

Series [18] relates to Rattus norvegicus. The series can be described thus: Mean excretion of chloride in conscious rats at a dose of 10 mg/kg given orally. Conditions: in vivo, po. Format: ADME, organism-based. The arrangement: dose 10 mg/kg, route oral. A digest of the protocol: as §3
The species entered for series [19] is Rattus norvegicus. Kind of series: […]. Format: ADME, organism-based, Urine. On the set-up: dose 100 mg/kg, route oral. The conditions noted are these: in vivo, po, 100 mg/kg. A digest of the protocol: as §1
Series [20] deals with Rattus norvegicus. The series can be described thus: Mean excretion of potassium in conscious rats at a dose of 10 mg/kg given orally. Format: ADME, organism-based. The arrangement: dose 10 mg/kg, route oral. Conditions: in vivo, po. A digest of the protocol:
as §3

In series [21] the test system is Rattus norvegicus. The series can be described thus: Mean excretion of chloride in conscious rats at a dose of 3.0 mg/kg given orally. The conditions noted are these: in vivo, po. The series is classed as ADME, organism-based. The arrangement: dose 3 mg/kg, route oral. A digest of the protocol:
as §3

Series [22] deals with Rattus norvegicus. Kind of series: Mean excretion of Cl- in conscious rats at a dose of 0.3 mg/kg given orally. The conditions noted are these: in vivo, po. Format: ADME, organism-based, Urine. On the set-up: dose 0.3 mg/kg, route oral. A digest of the protocol:
as §4

In series [23] the test system is Rattus norvegicus. The series can be described thus: Mean excretion of […] in conscious rats at a dose of 1.0 mg/kg given orally. Format: ADME, organism-based. The arrangement: dose 1 mg/kg, route oral. Conditions: in vivo, po. A digest of the protocol:
as §1

Series [24] relates to Rattus norvegicus. The series can be described thus: Mean excretion of potassium in conscious rats at a dose of 3.0 mg/kg given orally. The series is classed as ADME, organism-based. The arrangement: dose 3 mg/kg, route oral. Conditions: in vivo, po. A digest of the protocol:
as §3

The species entered for series [25] is Rattus norvegicus. Kind of series: […]. Format: ADME, organism-based, Urine. On the set-up: dose 30 mg/kg, route oral. Conditions: in vivo, po, 30 mg/kg. A digest of the protocol:
as §1

Series [26] relates to Rattus norvegicus. The series can be described thus: Mean excretion of potassium in conscious rats at a dose of 1.0 mg/kg given orally. The conditions noted are these: in vivo, po. Format: ADME, organism-based. The arrangement: dose 1 mg/kg, route oral. A digest of the protocol: as §3
A short description of series [27]: Diuretic activity at 40 mg/kg (screening dose-84 umol/kg) in male […] in a one stage experiment; T/C = urine vol of treated rats / urine vol of control rats. Format: functional. A digest of the protocol: as §2
A short description of series [28]: Diuretic activity at 40 mg/kg (screening dose-84 umol/kg) in male […] in a two stage experiment; T/C1.2 = urine vol of treated rats / urine vol of control rats. The series is classed as functional. A digest of the protocol: as §2
Series [29] in a line: Diuretic activity at 40 mg/kg (screening dose-90.5 umol/kg) in […] in a one stage experiment; T/C = urine vol of treated rats / urine vol of control rats. The series is classed as functional. A digest of the protocol: as §2

Turning to `COc1ccc(C(CN(C)C)c2nnc3n2-c2ccc(Cl)cc2C(c2ccccc2)=NC3)cc1` (configuration not stated), the “Mean excretion of Na+” value with Rattus norvegicus [1] worked out at 1.58 m equiv; with Rattus norvegicus [3] it was 0.68 m equiv; in the series on Rattus norvegicus [6], 0.67 m equiv; in the series on Rattus norvegicus [7] it was 0.93 m equiv; in the series on Rattus norvegicus [13], 1.91 m equiv; with Rattus norvegicus [23], 0.66 m equiv. For the same molecule, the “T/C 1.2” value in series [2] amounted to 5.57. The Mean urine volume in the series filed under Rattus norvegicus [4] worked out at 5.74 mL; in the series listed under Rattus norvegicus [9], 4.81 mL; in the series filed under Rattus norvegicus [10] it was 4.98 mL; in the series listed under Rattus norvegicus [15], 4.13 mL; in the series listed under Rattus norvegicus [19], 12.25 mL; in the series listed under Rattus norvegicus [25], 10.47 mL. Moreover, the “Mean excretion of Cl-” value is recorded as 0.71 m equiv with Rattus norvegicus [5]; 1.65 m equiv with Rattus norvegicus [11]; 1.55 m equiv in the series on Rattus norvegicus [14]; 0.93 m equiv with Rattus norvegicus [18]; 0.75 m equiv in the series on Rattus norvegicus [21]; 0.71 m equiv in the series on Rattus norvegicus [22]. The “Mean excretion of K+” value with Rattus norvegicus [8] is listed as 0.26 m equiv; with Rattus norvegicus [12], 0.18 m equiv; in the series with Rattus norvegicus [17] it was 0.23 m equiv; in the series on Rattus norvegicus [20], 0.19 m equiv; with Rattus norvegicus [24] it was 0.23 m equiv; in the series on Rattus norvegicus [26], 0.25 m equiv. Also, in [16], the “T/C 1” value stood at 2.77.

Turning to `CN(C)CC(c1ccccc1)c1nnc2n1-c1ccc(Cl)cc1C(c1ccccc1Cl)=NC2` (configuration not stated), the “T/C 1” value in series [27] was 1.87. Moreover, the “T/C 1.2” value in series [28] is reported as 2.66.

As to `CN(C)CC(c1ccccc1)c1nnc2n1-c1ccccc1C(c1ccccc1Cl)=NC2` (configuration not stated), the “T/C 1” value in series [29] is on record as 1.62.

Consider `COc1ccccc1C(CN(C)C)c1nnc2n1-c1ccc(Cl)cc1C(c1ccccc1)=NC2` (configuration not stated), for which the “Mean excretion of Na+” value in the series with Rattus norvegicus [1] is given as 0.61 m equiv; with Rattus norvegicus [3], 0.68 m equiv; with Rattus norvegicus [6], 0.63 m equiv; in the series with Rattus norvegicus [7], 0.72 m equiv; in the series on Rattus norvegicus [13], 0.6 m equiv; in the series with Rattus norvegicus [23], 0.6 m equiv. Besides, the “T/C 1.2” value in series [2] was found to be 5.03. In addition, the Mean urine volume came to 4.92 mL in the series listed under Rattus norvegicus [4]; 5.08 mL in the series filed under Rattus norvegicus [9]; 5.38 mL in the series listed under Rattus norvegicus [10]; 4.8 mL in the series filed under Rattus norvegicus [15]; 4.56 mL in the series listed under Rattus norvegicus [19]; 5.19 mL in the series filed under Rattus norvegicus [25]. Further, the “Mean excretion of Cl-” value with Rattus norvegicus [5] came out at 0.69 m equiv; in the series with Rattus norvegicus [11], 0.69 m equiv; in the series with Rattus norvegicus [14], 0.76 m equiv; with Rattus norvegicus [18], 0.71 m equiv; in the series with Rattus norvegicus [21], 0.8 m equiv; in the series on Rattus norvegicus [22], 0.69 m equiv. For the same molecule, the “Mean excretion of K+” value is 0.26 m equiv in the series on Rattus norvegicus [8]; 0.23 m equiv in the series with Rattus norvegicus [12]; 0.17 m equiv with Rattus norvegicus [17]; 0.22 m equiv with Rattus norvegicus [20]; 0.24 m equiv in the series with Rattus norvegicus [24]; 0.23 m equiv with Rattus norvegicus [26]. Also, the “T/C 1” value in series [16] is 2.69.

As to `CN(C)CC(c1cccc(Cl)c1)c1nnc2n1-c1ccc(Cl)cc1C(c1ccccc1)=NC2` (configuration not stated), the “T/C 1” value in [27] was determined as 1.86. Moreover, the “T/C 1.2” value in series [28] came to 3.2.
